Values after ≈ are worked out from the molar mass of the structure shown. Where a SMILES comes first, the peptide text is derived from it.
Legend:
Acinetobacter baumannii = assay: Antibacterial activity against Acinetobacter baumannii ATCC 19606 after 18 to 20 hrs by microbroth dilution method; assay type: functional
Procedure, shortened: (§1)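 CLSI microbroth dilution, adapted. Mid-log bacteria, 2 × 10^6 CFU/mL in Mueller-Hinton broth, mixed 1:1 with MH broth holding peptide in serial 2-fold dilutions in 20% ethanol (0.75-48 μM). Incubated 18-20 h at 37 °C; growth read as A600. MIC is the lowest concentration giving 100% growth inhibition.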

Acinetobacter junii = assay: Antibacterial activity against […] Acinetobacter junii RT-4 after 18 to 20 hrs by microbroth dilution method; assay type: functional; procedure, shortened: as §1
Enterococcus faecalis = assay: Antibacterial activity against Enterococcus faecalis ATCC 29212 after 18 to 20 hrs by microbroth dilution method; assay type: functional; procedure, shortened: as §1
Escherichia coli [1] = assay: Antibacterial activity against Escherichia coli ATCC 25922 after 18 to 20 hrs by microbroth dilution method; assay type: functional; procedure, shortened: as §1
Escherichia coli [2] = assay: Antibacterial activity against Escherichia coli D21 after 18 to 20 hrs by microbroth dilution method; assay type: functional; procedure, shortened: as §1
Pseudomonas syringae = assay: Antibacterial activity against Pseudomonas syringae pv tobaci after 18 to 20 hrs by microbroth dilution method; assay type: functional; procedure, shortened: as §1
Pseudomonas aeruginosa [3] = assay: Antibacterial activity against Pseudomonas aeruginosa ATCC 15692 after 18 to 20 hrs by microbroth dilution method; assay type: functional; procedure, shortened: as §1
Pseudomonas aeruginosa [4] = assay: Antibacterial activity against Pseudomonas aeruginosa ATCC 27853 after 18 to 20 hrs by microbroth dilution method; assay type: functional; procedure, shortened: as §1
[5] = system: Yersinia pseudotuberculosis; assay: Antibacterial activity against Yersinia pseudotuberculosis YPIII after 18 to 20 hrs by microbroth dilution method; assay type: functional
Procedure, shortened: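 Broth microdilution adapted from CLSI. Mid-log bacteria at 2 × 10^6 CFU/mL in Mueller-Hinton broth were mixed 1:1 with MH broth containing peptide in serial 2-fold dilutions (peptide in 20% ethanol), 0.75-48 μM. Plates were incubated 18-20 h at 37 °C and growth was read as A600. MIC is the concentration giving 100% growth inhibition.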

Priestia megaterium = assay: Antibacterial activity against Bacillus megaterium Bm11 after 18 to 20 hrs by microbroth dilution method; assay type: functional; procedure, shortened: as §1
Staphylococcus aureus [6] = assay: Antibacterial activity against Staphylococcus aureus ATCC 25923 after 18 to 20 hrs by microbroth dilution method; assay type: functional; procedure, shortened: as §1
Staphylococcus aureus [7] = assay: Antibacterial activity against Staphylococcus aureus Cowan I after 18 to 20 hrs by microbroth dilution method; assay type: functional; procedure, shortened: as §1
Staphylococcus capitis = assay: Antibacterial activity against Staphylococcus capitis after 18 to 20 hrs by microbroth dilution method; assay type: functional; procedure, shortened: as §1
[8] = system: Staphylococcus epidermidis; assay: Antibacterial activity against Staphylococcus epidermidis ATCC 12228 after 18 to 20 hrs by microbroth dilution method; assay type: functional; procedure, shortened: as §1
Streptococcus pyogenes = assay: Antibacterial activity against Streptococcus pyogenes ATCC 21547 after 18 to 20 hrs by microbroth dilution method; assay type: functional; procedure, shortened: as §1
Candida albicans = assay: Antifungal activity against Candida albicans ATCC 10231 after 18 to 20 hrs by microbroth dilution method; assay type: functional
Procedure, shortened: (§2)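 Yeasts tested by adapted CLSI microbroth dilution in Winge medium. Peptide given in serial 2-fold dilutions (0.75-48 μM, made in 20% ethanol). Incubation 18-20 h at 30 °C, read at A600. MIC taken as the concentration giving complete (100%) growth inhibition.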

[9] = system: Schizosaccharomyces pombe; assay: Antifungal activity against Schizosaccharomyces pombe after 18 to 20 hrs by microbroth dilution method; assay type: functional; procedure, shortened: as §2
Saccharomyces cerevisiae = assay: Antifungal activity against Saccharomyces cerevisiae after 18 to 20 hrs by microbroth dilution method; assay type: functional; procedure, shortened: as §2
[10] = Toxicity in human erythrocytes assessed as hemolysis at 24 uM after 40 mins; assay type: cell-based, Erythrocyte; settings: read-out: Activity
Procedure, shortened: (§3)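 Human red blood cells suspended in 0.9% (w/v) NaCl and incubated 40 min at 37 °C with gentle mixing with serial 2-fold peptide dilutions (peptide predissolved in 20% ethanol). Spun 5 min at 900g; supernatant read at 415 nm. Cells lysed in distilled water set the 100% lysis reference.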

[11] = Toxicity in human erythrocytes assessed as hemolysis at 12 uM after 40 mins; assay type: cell-based, Erythrocyte; settings: read-out: Activity; procedure, shortened: as §3
[12] = Toxicity in human erythrocytes assessed as hemolysis at 6 uM after 40 mins; assay type: cell-based, Erythrocyte; settings: read-out: Activity; procedure, shortened: as §3
[13] = Toxicity in human erythrocytes assessed as hemolysis at 3 uM after 40 mins; assay type: cell-based, Erythrocyte; settings: read-out: Activity; procedure, shortened: as §3
[14] = Toxicity in human erythrocytes assessed as hemolysis at 1.5 uM after 40 mins; assay type: cell-based, Erythrocyte; settings: read-out: Activity; procedure, shortened: as §3

Structure (SMILES)	MIC (Acinetobacter baumannii) [µM]	MIC (Acinetobacter junii) [µM]	MIC (Enterococcus faecalis) [µM]	MIC (Escherichia coli [1]) [µM]	MIC (Escherichia coli [2]) [µM]	MIC (Pseudomonas syringae) [µM]	MIC (Pseudomonas aeruginosa [3]) [µM]	MIC (Pseudomonas aeruginosa [4]) [µM]	MIC [5] [µM]	MIC (Priestia megaterium) [µM]	MIC (Staphylococcus aureus [6]) [µM]	MIC (Staphylococcus aureus [7]) [µM]	MIC (Staphylococcus capitis) [µM]	MIC [8] [µM]	MIC (Streptococcus pyogenes) [µM]	MIC (Candida albicans) [µM]	MIC [9] [µM]	MIC (Saccharomyces cerevisiae) [µM]	hemolysis at 40 min, 24 µM [10] [%]	hemolysis at 40 min, 12 µM [11] [%]	other results
CC(C)C[C@H](NC(=O)[C@H](CC(C)C)NC(=O)[C@H](CCCNC(=N)N)NC(=O)CNC(=O)[C@H](CC(C)C)NC(=O)[C@H](CC(C)C)NC(=O)[C@H](CCCCN)NC(=O)[C@H](CO)NC(=O)[C@H](CC(C)C)NC(=O)[C@H](Cc1c[nH]c2ccccc12)NC(=O)[C@H](CCC(N)=O)NC(=O)[C@H](CC(C)C)NC(=O)[C@@H](N)CC(C)C)C(N)=O (H-LLQWLSKLLGRLL-NH2)	12 (≈ 18.6 µg/mL)	24 (≈ 37.2 µg/mL)	3 (≈ 4.66 µg/mL)	6 (≈ 9.31 µg/mL)	12 (≈ 18.6 µg/mL)	6 (≈ 9.31 µg/mL)	12 (≈ 18.6 µg/mL)	24 (≈ 37.2 µg/mL)	3 (≈ 4.66 µg/mL)	1.5 (≈ 2.33 µg/mL)	3 (≈ 4.66 µg/mL)	1.5 (≈ 2.33 µg/mL)	1.5 (≈ 2.33 µg/mL)	1.5 (≈ 2.33 µg/mL)	6 (≈ 9.31 µg/mL)	6 (≈ 9.31 µg/mL)	3 (≈ 4.66 µg/mL)	3 (≈ 4.66 µg/mL)	100	73	hemolysis at 40 min, 6 µM [12]: 25%; hemolysis at 40 min, 3 µM [13]: 9%; hemolysis at 40 min, 1.5 µM [14]: 4%
CC[C@H](C)[C@H](NC(=O)[C@H](CCCNC(=N)N)NC(=O)CNC(=O)[C@H](CC(C)C)NC(=O)[C@H](Cc1ccccc1)NC(=O)[C@H](CCCNC(=N)N)NC(=O)[C@H](CO)NC(=O)[C@H](Cc1ccccc1)NC(=O)[C@H](Cc1c[nH]c2ccccc12)NC(=O)[C@H](CCC(N)=O)NC(=O)[C@@H](NC(=O)[C@@H](N)Cc1ccccc1)C(C)C)C(=O)N[C@@H](CC(C)C)C(N)=O (H-FVQWFSRFLGRIL-NH2)	6 (≈ 10 µg/mL)	6 (≈ 10 µg/mL)	12 (≈ 20 µg/mL)	12 (≈ 20 µg/mL)	48 (≈ 80.1 µg/mL)	12 (≈ 20 µg/mL)	24 (≈ 40 µg/mL)	48 (≈ 80.1 µg/mL)	6 (≈ 10 µg/mL)	6 (≈ 10 µg/mL)	6 (≈ 10 µg/mL)	6 (≈ 10 µg/mL)	6 (≈ 10 µg/mL)	6 (≈ 10 µg/mL)	6 (≈ 10 µg/mL)	12 (≈ 20 µg/mL)	6 (≈ 10 µg/mL)	12 (≈ 20 µg/mL)	98	90	hemolysis at 40 min, 6 µM [12]: 29%; hemolysis at 40 min, 3 µM [13]: 9%; hemolysis at 40 min, 1.5 µM [14]: 4%
